DENV2 CPE – DENV2-induced cell death inhibition; DENV2-infected cells, cytopathic effect rescue, plate reader; CPE inhibition, % at 9.99 µM; actives 1.7% (n = 350,000); AID 651640; in the data active means CPE inhibition above about 20%, passing the limit was not always enough; inconclusive means no clear call, values can overlap the other calls; tested in BHK-21 cells;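 further: 0% = median of neutral control wells and 100% = median of positive control wells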
E-sel inducer – induces E-selectin expression in human endothelial cells. P16581. HUVEC E-selectin immunofluorescence imaging; normalized: neutral wells 0, TNF-alpha wells 100. activation, % at 7.58 µM. actives 0.37% (n = 260,000). AID 686992;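 active means mean E-selectin-positive cell signal at least 10% of the positive control, reached in at least 60% of replicates, without over 20% cell loss; inconclusive means no rule given, readout overlaps actives, possibly toxicity-flagged; inactive means the rest, including those meeting only one limit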
Target sequence (P16581 whole entry, looked up): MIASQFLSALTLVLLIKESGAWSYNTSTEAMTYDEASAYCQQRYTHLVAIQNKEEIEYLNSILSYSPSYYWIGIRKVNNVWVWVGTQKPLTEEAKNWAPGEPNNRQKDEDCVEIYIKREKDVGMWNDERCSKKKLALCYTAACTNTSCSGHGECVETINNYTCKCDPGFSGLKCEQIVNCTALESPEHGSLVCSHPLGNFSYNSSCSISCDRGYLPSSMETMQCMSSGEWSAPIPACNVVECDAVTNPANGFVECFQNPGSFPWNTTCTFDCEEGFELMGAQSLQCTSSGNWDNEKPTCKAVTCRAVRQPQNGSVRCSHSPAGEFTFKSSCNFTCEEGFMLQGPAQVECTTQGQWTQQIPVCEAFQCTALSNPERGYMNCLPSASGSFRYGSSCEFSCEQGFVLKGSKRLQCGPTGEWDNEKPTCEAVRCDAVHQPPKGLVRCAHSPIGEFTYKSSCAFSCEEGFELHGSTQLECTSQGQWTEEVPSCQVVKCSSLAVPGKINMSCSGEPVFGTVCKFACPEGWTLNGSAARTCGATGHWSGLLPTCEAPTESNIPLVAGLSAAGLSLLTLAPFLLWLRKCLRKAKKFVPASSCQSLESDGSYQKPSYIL
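Assay system: HUVEC, human umbilical vein endothelial cells / Amount: 3,000 HUVEC/well / Controls: TNF-alpha positive control, DMSO neutral control / Compound dosing: single concentration / Medium: EGM-2 over gelatin coat / Evaluation: percent E-selectin-positive cells / Signal: immunofluorescence imaging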
SIRT5 block – sirtuin-5 (human) deacylase inhibition. Q9NXA8. Purified SirT5, succinyl-peptide AMC, trypsin-coupled fluorescence. inhibition, % at 15 µM. actives 1.1% (n = 330,000); in the data active means inhibition above about 15%; inconclusive means no clear call, values can overlap the other calls
* marks the source's active call; other numbers are inactive results. The list is not random: actives were taken first. Their share in the collection is about 2.8%.

Screening CC(C)(C)c1cc(OC(=O)C2CCCC2)ccc1O returned DENV2 CPE 11, E-sel inducer 0 and SIRT5 block -3.
CC(C)(C)OC(=O)N(Cc1ccccc1)Cc1ccccc1OCc1cccc(NC(=O)c2ccccc2)c1 was read as DENV2 CPE -5, E-sel inducer 3 and SIRT5 block 0.
`COc1ccc(NC(=O)Nc2ccc3c(c2)C(=O)N([C@H](C)CO)C[C@H](C)[C@H](CN(C)C(=O)Nc2ccc(C(F)(F)F)cc2)OCCCC[C@@H](C)O3)cc1` gave DENV2 CPE -3, E-sel inducer 1 and SIRT5 block 5.
O=C(O)Cn1cc(C(=O)C(F)(F)F)c2ccccc21 was read as DENV2 CPE -6, E-sel inducer 49* and SIRT5 block -1.
Screening CO[C@H]1CC[C@@H]2CCN(C)C(=O)[C@@H](C)N(C)C(=O)c3cc(C#N)ccc3OC[C@@H]1O2 returned DENV2 CPE -2, E-sel inducer 0 and SIRT5 block 1.
C[C@H](CO)N1C[C@H](C)[C@@H](CN(C)Cc2ccc(C(F)(F)F)cc2)Oc2c(NC(=O)C3CCCCC3)cccc2C1=O was read as DENV2 CPE -1, E-sel inducer inconclusive and SIRT5 block 17*.
`Cc1noc(C)c1NC(=O)Nc1cccc2c1O[C@H](CN(C)Cc1ccc(C(=O)Nc3ccccc3N)cc1)[C@@H](C)CN([C@@H](C)CO)C2=O` gave DENV2 CPE 1, E-sel inducer 1 and SIRT5 block 22*.
Screening COc1ccc(S(=O)(=O)N2CCCCN3[C@H](CO)[C@H](c4ccc(C#CCC(C)C)cc4)[C@H]3C2)cc1 returned E-sel inducer -1.
For CC(C)CC#Cc1ccc2c(c1)O[C@@H](CN(C)Cc1ccccc1F)[C@@H](C)CN([C@H](C)CO)S2(=O)=O the results were DENV2 CPE 14, E-sel inducer 1 and SIRT5 block 1.
Screening C/C=C/c1ccc([C@@H]2[C@H](CO)N(CC3CC3)C23CN(S(=O)(=O)CC)C3)cc1 returned DENV2 CPE -11, E-sel inducer 0 and SIRT5 block 23*.
`CN(C)CC(=O)N1[C@H](CO)[C@H](c2ccc(C#CC3CCCC3)cc2)[C@@H]1C#N` gave DENV2 CPE 6, E-sel inducer 1 and SIRT5 block 0.
`CN(C)c1ccc(NS(=O)(=O)c2ccc(-c3csnn3)cc2)cc1` gave DENV2 CPE 0 and E-sel inducer 0.
`COc1cccc(C#Cc2cnc3c(c2)C(=O)N([C@@H](C)CO)C[C@H](C)[C@@H](CN(C)C(=O)C2CC2)O3)c1` gave DENV2 CPE inconclusive, E-sel inducer 0 and SIRT5 block -1.
For CS(=O)(=O)N1CCc2cc(S(=O)(=O)Nc3ccc4c(c3)OCCO4)ccc21 the results were DENV2 CPE -9 and SIRT5 block -1.
Screening COc1cccc(C(=O)Nc2ccc3c(c2)C(=O)N(C)C[C@H](OC)[C@@H](C)CN[C@H](C)CO3)c1 returned DENV2 CPE 3, E-sel inducer 0 and SIRT5 block 8.
`O=S(=O)(N[C@H]1CC[C@H](CCn2cc(C3(O)CCCC3)nn2)O[C@@H]1CO)c1ccccc1` gave E-sel inducer 0 and SIRT5 block -3.
For COc1cc(C(=S)N2CCOCC2)ccc1OC(=O)c1ccccc1 the results were DENV2 CPE 3, E-sel inducer 0 and SIRT5 block -1.
`Cc1ccc2nc(-c3ccccc3)oc(=O)c2c1` gave DENV2 CPE 1, E-sel inducer 0 and SIRT5 block -5.
CCS(=O)(=O)Nc1ccc2c(c1)C(=O)N(C)C[C@H](OC)[C@H](C)CN[C@H](C)CO2 was read as DENV2 CPE 21*, E-sel inducer 0 and SIRT5 block -7.
For C[C@H]1CN([C@@H](C)CO)C(=O)c2cc(C#Cc3ccccc3F)cnc2O[C@@H]1CN(C)C(=O)Cc1cccnc1 the results were DENV2 CPE 1, E-sel inducer 0 and SIRT5 block -1.
Screening COCC(=O)Nc1ccc2c(c1)OC[C@H](C)N(Cc1cc(F)ccc1F)C[C@@H](C)[C@H](OC)CN(C)C2=O returned DENV2 CPE 3, E-sel inducer 0 and SIRT5 block 4.
Screening COc1ccc2c3c(n(C)c2c1)[C@H](CO)N(CC1CCOCC1)CC31CN(C(=O)c2cccc(F)c2)C1 returned DENV2 CPE inconclusive and E-sel inducer 0.
For CN1c2ccc(Br)cc2[C@H]2[C@H](CCN2S(=O)(=O)c2ccccc2F)[C@H]1CO the results were DENV2 CPE -14 and E-sel inducer 0.
`CC(C)NC(=O)Nc1ccc2c(c1)C(=O)N([C@H](C)CO)C[C@@H](C)[C@@H](CN(C)Cc1ccc(C(F)(F)F)cc1)OCCCC[C@@H](C)O2` gave DENV2 CPE 42* and SIRT5 block 4.
COc1ccc(S(=O)(=O)N(C)C[C@@H]2OCCCC[C@H](C)Oc3ccc(NS(=O)(=O)c4ccccc4)cc3C(=O)N([C@H](C)CO)C[C@@H]2C)cc1 was read as DENV2 CPE inconclusive and SIRT5 block 8.
Screening O=C(c1ccccc1)N1C[C@H]2[C@@H](c3ccccc31)[C@@H](CO)N2C(=O)CN1CCOCC1 returned DENV2 CPE 2, E-sel inducer 0 and SIRT5 block 2.
`C[C@@H]1CN([C@H](C)CO)C(=O)c2cc(-c3ccc(F)cc3)cnc2O[C@@H]1CN(C)C(=O)Nc1ccc(F)cc1` gave E-sel inducer 0.
Screening COc1ccc2c3c(n(C)c2c1)[C@H](CO)N(C(=O)Nc1ccc(F)cc1)CC31CN(S(=O)(=O)c2cccc(F)c2)C1 returned DENV2 CPE 16 and E-sel inducer 0.
`CCN(C(=O)COC(=O)c1cc(=O)[nH]c2ccccc12)c1c(N)n(Cc2ccccc2)c(=O)[nH]c1=O` gave DENV2 CPE 65*, E-sel inducer -2 and SIRT5 block -5.
`O=C(C[C@H]1C=C[C@H](NC(=O)c2ccc3c(c2)OCO3)[C@H](CO)O1)NCc1ccc(F)cc1` gave DENV2 CPE 3, E-sel inducer -1 and SIRT5 block -1.
Screening COc1ccc2c3c(n(C)c2c1)[C@H](CO)N(C(=O)Nc1c(C)noc1C)CC31CCN(CC2CC2)CC1 returned DENV2 CPE 10, E-sel inducer 0 and SIRT5 block 2.
Screening O=C1Nc2ccccc2C(=O)N(C2CCCC2)C1C(=O)NC1CC1 (stereo unspecified) returned DENV2 CPE 35*, E-sel inducer 0 and SIRT5 block -1.
Screening C[C@@H]1CN([C@@H](C)CO)C(=O)Cc2cc(NC(=O)CCCCCC(=O)Nc3ccccc3N)ccc2O[C@H]1CN(C)CC1CC1 returned DENV2 CPE 21*, E-sel inducer 0 and SIRT5 block 1.
Screening C[C@]12c3[nH]c4ccccc4c3CCN1C(=O)C(CC(=O)NCc1cccc(C(F)(F)F)c1)C[C@@H]2C(=O)N1CCOCC1 (stereo partly specified) returned DENV2 CPE 5, E-sel inducer 3 and SIRT5 block 2.
For O=C(Nc1ccccc1)N[C@H]1CC[C@@H](CCNC(=O)c2ccccc2F)O[C@@H]1CO the results were DENV2 CPE -6, E-sel inducer -1 and SIRT5 block 2.
Cc1nnc(SCC(=O)N(CC(C)C)c2c(N)n(Cc3ccccc3)c(=O)[nH]c2=O)n1N was read as DENV2 CPE 79* and SIRT5 block 3.
